From ChEMBL document CHEMBL1121793, “Biological effects of modified colchicines. Improved preparation of 2-demethylcolchicine, 3-demethylcolchicine, and (+)-colchicine and reassignment of the position of the double bond in dehydro-7-deacetamidocolchicines” (J Med Chem, 1981)
Calls of active or inactive are those of the source. The calls are words filed in the database; no cut-off is given here.

What was measured:
[1] = test system: Mus musculus; assay: Toxicity found after a single im injection. The total number of deaths were counted after 7 days and LD50 was determined by probit analysis; 28.6-63.9; format: functional
How it was run: (§1)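 NIH general purpose mice (ca. 20 g), ten per dose level, usually ≥5 dose levels; single im injection in Emulphor EL-620 mixture, vehicle-only group of ten as control. Survivors counted at day 7; LD50 with 95% confidence interval by probit analysis, converted to μmol/kg.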

[2] = species on record: Mus musculus; assay: Dose of compound which caused an average weight loss >3g in a set of mice or the death of one or more of the mice in the set in the P388 NCI screen.; format: functional
How it was run: (§2)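 P388 leukemia-bearing mice, 20–22 g; one im injection daily for 9 days, compound in hydroxypropylcellulose suspension or aqueous solution. Toxic dose = lowest dose level at which ≥1 mouse died on or by day 5, or group mean weight loss >3 g; converted to μmol/kg.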

[3] = test system: P388; assay: The compound was tested for its potency against lymphocytic leukemia P388 screen in mice.; format: functional, Mus musculus
[4] = test system: P388; conditions: Mus musculus
[5] = test system: Mus musculus; assay: Toxicity found after a single im injection. The total number of deaths were counted after 7 days and LD50 was determined by probit analysis; 101.5-317.8; format: functional; how it was run: as §1
[6] = test system: Mus musculus; assay: (§3) Toxicity found after a single im injection. The total number of deaths were counted after 7 days and LD50 was determined by probit analysis.; format: functional; how it was run: as §1
[7] = test system: Mus musculus; assay: Toxicity found after a single im injection. The total number of deaths were counted after 7 days and LD50 was determined by probit analysis; 82.9-163.4; format: functional; how it was run: as §1
[8] = test system: Mus musculus; assay: Toxicity found after a single im injection. The total number of deaths were counted after 7 days and LD50 was determined by probit analysis; 2.4-5.1; format: functional; how it was run: as §1
[9] = test system: Mus musculus; assay: Toxicity found after a single im injection. The total number of deaths were counted after 7 days and LD50 was determined by probit analysis; 2.5-4.0; format: functional; how it was run: as §1
[10] = test system: Mus musculus; assay: Toxicity found after a single im injection. The total number of deaths were counted after 7 days and LD50 was determined by probit analysis; 6.4-11.8; format: functional; how it was run: as §1
[11] = test system: Mus musculus; assay: Toxicity found after a single im injection. The total number of deaths were counted after 7 days and LD50 was determined by probit analysis; 0.9-1.3; format: functional; how it was run: as §1
[12] = as §3; format: organism-based; conditions: mouse, in vivo, read-out: Toxicity; how it was run: as §1
[13] = species on record: Mus musculus; assay: Dose of compound which caused an average weight loss >3g in a set of mice or the death of one or more of the mice in the set in the P388 NCI screen; format: functional; how it was run: as §2
[14] = test system: P388; assay: The compound was tested for its potency against lymphocytic leukemia P388 screen in mice; Inactive.; format: functional, cell-based; conditions: Mus musculus

Row | Structure (SMILES) | Toxicity [2] [µM/kg] | Potency [3] [µM/kg] | Potency [4] | also measured
1 | COc1cc2c(c(OC)c1O)-c1ccc(OC)c(=O)cc1[C@@H](NC(C)=O)CC2 [2-DESMETHYLCOLCHICIN] | 51.9 | 13.8 | – | Toxicity [1]: 42.9 µM/kg
2 | COc1cc2c(c(OC)c1OC)-c1ccc(=O)c(OC)cc1[C@@H](N(C)C=O)CC2 | – | – | inactive | –
3 | COc1cc2c(c(OC)c1OC)-c1ccc(OC)c(=O)cc1[C@@H](N(C)C=O)CC2 | 6.3 | 1.7 | – | Toxicity [5]: 179.7 µM/kg
4 | COc1cc2c(c(O)c1OC)-c1ccc(OC)c(=O)cc1[C@@H](NC(C)=O)CC2 | 103.9 | 86 | – | Toxicity [6]: >520 µM/kg
5 | COc1cc2c(c(OC)c1OC)-c1ccc(OC)c(=O)cc1[C@H](NC(C)=O)CC2 | – | – | – | Toxicity [7]: 122.6 µM/kg
6 | COC1=CC=C2C(=C(NC(C)=O)CCc3cc(OC)c(OC)c(OC)c32)CC1=O | – | – | inactive | –
7 | COc1cc2c(c(OC)c1OC)-c1ccc(=O)c(OC)cc1[C@@H](N(C)C(C)=O)CC2 | – | – | inactive | –
8 | COc1cc2c(c(OC)c1OC)-c1ccc(OC)c(=O)cc1[C@@H](N(C)C(C)=O)CC2 | 3 | 0.4 | – | Toxicity [8]: 3.6 µM/kg
9 | COc1c(O[C@H]2O[C@H](CO)[C@@H](O)[C@H](O)[C@H]2O)cc2c(c1OC)-c1ccc(OC)c(=O)cc1C(NC(C)=O)CC2 (some centres not stated) | – | – | inactive | –
10 | COc1cc2c(c(OC)c1OC)-c1ccc(OC)c(=O)cc1[C@@H](NC(C)=O)CC2 [COLCHICINE] | 2.5 | 0.4 | – | Toxicity [9]: 3 µM/kg
11 | CN[C@H]1CCc2cc(OC)c(OC)c(OC)c2-c2ccc(OC)c(=O)cc21 [DEMECOLCINE] | 21.6 | 10.8 | – | –
12 | COc1cc2c(c(OC)c1OC)-c1ccc(OC)c(=O)cc1[C@@H](N(C)C(=O)C(F)(F)F)CC2 | 5.4 | 1.5 | – | Toxicity [10]: 8.8 µM/kg
13 | COc1cc2c(c(OC)c1OC)-c1ccc(OC)c(=O)cc1C(=O)CC2 | 28.1 | 9.6 | – | –
14 | COc1cc2c(c(OC)c1OC)-c1ccc(OC)c(=O)cc1[C@@H](NC(=O)C(F)(F)F)CC2 | 0.9 | 0.4 | – | Toxicity [11]: 1.1 µM/kg
15 | COc1cc2c(c(OC)c1OC)-c1ccc(=O)c(OC)cc1[C@@H](NC(=O)C(F)(F)F)CC2 | – | – | inactive | –
16 | COc1cc2c(c(OC)c1OC)-c1ccc(OC)c(=O)cc1[C@@H](N(C)Cc1ccccc1O)CC2 [SPECIOSINE] | – | 22 | – | LD50 at 168 h [12]: 296 µmol/kg; Toxicity [13]: 83.9 µM/kg
17 | COc1cc2c(c(OC)c1OC)-c1ccc(=O)c(OC)cc1[C@@H](N(C)C)CC2 | – | – | – | Potency [14]: inactive
18 | COc1cc2c(c(OC(C)=O)c1OC)-c1ccc(OC)c(=O)cc1[C@@H](NC(C)=O)CC2 | 46.8 | – | inactive | Toxicity [6]: 205.9 µM/kg
19 | CN[C@H]1CCc2cc(OC)c(OC)c(OC)c2-c2ccc(=O)c(O)cc21 | – | – | inactive | –
20 | COc1cc2c(c(OC)c1OC)-c1ccc(OC)c(=O)cc1CC=C2 | – | 15.9 | – | LD50 at 168 h [12]: ~300 µmol/kg; Toxicity [13]: 29.4 µM/kg
21 | COc1cc2c(c(OC)c1OC)-c1ccc(=O)c(OC)cc1CC=C2 | – | – | – | Potency [14]: inactive
22 | COc1cc2c(c(OC)c1OC)-c1ccc(OC)c(=O)cc1[C@@H](N(C)C)CC2 | – | 68 | – | LD50 at 168 h [12]: 520 µmol/kg; Toxicity [13]: 51.9 µM/kg
23 | COc1cc2c(c(O)c1OC)-c1ccc(SC)c(=O)cc1[C@@H](NC(C)=O)CC2 | – | – | inactive | –
